Only some compounds are listed: those with a hit (about 3.9% of all), similar ones and a draw of the others.
CHRM1 agonist = agonists of human M1 muscarinic receptor; P11229; CHO-K1 hM1, Fluo-8 calcium fluorescence, agonist mode; 0% DMSO, 100% acetylcholine EC100; activation, % at 3 µM; 360,000 tested, 0.33% active;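 active means activation above the run's mean compound activation plus 3 SD, cut at about 16% in these data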;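 further: peak over basal fluorescence ratio within a 140 s kinetic read after compound addition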
Target sequence (P11229 whole entry, looked up): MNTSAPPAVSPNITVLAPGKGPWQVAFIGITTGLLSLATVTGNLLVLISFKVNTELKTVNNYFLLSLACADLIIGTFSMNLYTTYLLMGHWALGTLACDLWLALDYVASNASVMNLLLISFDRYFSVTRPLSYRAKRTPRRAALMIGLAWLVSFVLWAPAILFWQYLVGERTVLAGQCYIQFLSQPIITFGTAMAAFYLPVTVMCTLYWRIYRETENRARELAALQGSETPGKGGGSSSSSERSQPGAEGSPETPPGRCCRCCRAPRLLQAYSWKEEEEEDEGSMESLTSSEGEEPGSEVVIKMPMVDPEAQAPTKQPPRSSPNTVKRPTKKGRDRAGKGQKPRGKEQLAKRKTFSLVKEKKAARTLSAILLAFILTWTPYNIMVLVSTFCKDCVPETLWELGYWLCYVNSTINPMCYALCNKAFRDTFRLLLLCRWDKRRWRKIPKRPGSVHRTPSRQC
M1 PAM = human CHRM1 positive allosteric modulation | activation, % at 3 µM | 360,000 tested, 0.088% active | CHO-K1 hM1, Fluo-8 calcium fluorescence, ACh EC20; 0% = ACh EC20, 100% = maximal ACh | P11229 | AID 588819; in the data active means activation above about 19%, passing the limit was not always enough
HTR2A ag = agonists of mouse serotonin 5-HT2A receptor (HTR2A); 360,000 tested, 0.66% active; CHO-K1 mHTR2A beta-arrestin complementation, luminescence; percent of 30 µM serotonin response; activation, % at 7.6 µM;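 active means activation above a run cutoff, the mean activation of all tested compounds plus 3 SD, cut at about 14% in these data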
TAAR1 agonist = agonists of human TAAR1; CHO RD-HGA16 TAAR1, Fluo-8 calcium fluorescence; vehicle wells 0%, saturating PEA agonist 100%; activation, % at 3 µM; 360,000 tested, 0.99% active; AID 624467;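 active means activation above the mean activation of all test compounds in the run plus 3 SD, cut at about 38% in these data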
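Repeats: no replicates (n 1) | Material: CHO-derived RD-HGA16 cells with stable Gα16 and human TAAR1 | Technique: Kinetic Fluo-8 calcium fluorescence | Schedule: 17-24 h seeding, 75 min 37 °C dye, 30 min RT | Evaluation: % activation from peak over basal fluorescence ratio, DMSO-to-PEA scaled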
CHRM1 antagonist = human CHRM1 antagonism; 360,000 tested, 1.3% active; inhibition, % at 3 µM; CHO-K1 hM1, Fluo-8 calcium fluorescence, ACh EC80 antagonist; AID 588852;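 active means percent inhibition above its own plate's cutoff, namely the mean of that plate's compound wells plus 3 SD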;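 further: peak over basal fluorescence ratio during 140 s after agonist addition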
TAAR1 antag = human TAAR1 antagonism | CHO RD-HGA16 TAAR1, Fluo-8 calcium fluorescence, antagonist | inhibition, % at 3 µM | 360,000 tested, 1.5% active | Q96RJ0;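 active means inhibition above a per-plate cutoff, the mean inhibition of test compounds on that plate plus 3 SD, cut at about 49% in these data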
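System: RD-HGA16 CHO cells with stable hTAAR1 and Gα16 | Probe or stimulus: EC80 β-phenethylamine stimulus | Dosing: 3 µM, single point | Times: Dye loading 75 min at 37 °C, then 30 min room temperature | Measured by: Fluo-8 calcium-sensitive fluorescence | Read-out basis: % inhibition of agonist calcium response | Replicates: n of 1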
Each line names hits and unclear results; the compound was inactive in the other large screens.

CSc1ccc2c(c1)C(N1CCN(C)CC1)Cc1ccc(F)cc1S2 (stereo unspecified)	CHRM1 antagonist 69.2
COc1ccc(C(=O)C2CCCN(Cc3cccc4c3OCO4)C2)cc1OC (stereo unspecified)	CHRM1 antagonist 29
Cc1cc(Br)ccc1NC(=O)CN(C)C(=O)C1CCN(c2ncnc3sc(C)c(C)c23)CC1	TAAR1 antag 57
NCCCCCc1nnc(SCc2ccc(Cl)cc2Cl)o1	CHRM1 antagonist 32.8
Cc1ccc(-c2csc(NC(=O)c3c(C)noc3C)n2)cc1	none
Cc1cc(C)cc(OCC(=O)OCC(=O)NCc2ccco2)c1	none
CC(CCN1C(Nc2ccccc2)=NC[C@@H]1Cc1ccccc1)c1ccccc1 (stereo partly specified)	CHRM1 antagonist 37
O=C(OC1CCOC1=O)c1cc(-c2ccc(Br)cc2)nc2ccccc12 (stereo unspecified)	none
CC(=O)c1c(C)[nH]c(C(=O)CSc2ccc(F)cc2)c1C	CHRM1 antagonist 32.9
Cc1cc(C)n(CCC(=O)N2CCc3ccccc32)n1	none
O=C(NCc1ccc(F)cc1F)Nc1cnccc1C(F)(F)F	none
Cc1ccc(C)c(CC(=O)N2CCCCC2c2cc(C(=O)Nc3cccc(C#N)c3)no2)c1 (stereo unspecified)	TAAR1 agonist 48
O=C(O)c1c(Cl)c(Cl)c(Cl)c(Cl)c1C(=O)OCC1CCCO1 (stereo unspecified)	none
O=C(NN1C(=O)C2C3c4ccccc4C(c4ccccc43)[C@@H]2C1=O)c1ccccc1 (stereo partly specified)	none
COc1ccc(N2C(=O)c3n[nH]c(C)c3C2c2ccccc2)cc1 (stereo unspecified)	none (no result: CHRM1 agonist, M1 PAM, HTR2A ag, CHRM1 antagonist)
CC1CCN(c2nc3ccc(C(=O)N4CCN(Cc5ccc6c(c5)OCO6)CC4)cc3s2)CC1	CHRM1 antagonist 28.6
C[N+](C)(C)CCN(Cc1ccc(Cl)cc1)c1ccccn1	CHRM1 agonist 19, CHRM1 antagonist 26
COc1cc(/C=C/C(=O)OCC(=O)c2ccc(OC(F)F)cc2)ccc1O	TAAR1 antag 61
S=C1N(c2ccccc2)C(c2ccc(Br)cc2)N2CCCN12 (stereo unspecified)	CHRM1 antagonist 100.2
CCN1CCN(C(=O)c2cc(COc3ccc(F)c(F)c3)on2)[C@@H](C)C1=O	none
CC(=O)c1c(C)n(-c2cccc(Cl)c2)c2ccc(O)cc12	TAAR1 antag 51.1
COc1cccc(CN(C)C(=O)C(Cc2ccccc2)NC(=O)c2ccccc2)c1OC (stereo unspecified)	CHRM1 antagonist 29, TAAR1 antag 50
S=C(CN1CCCC1=S)NCCc1ccccc1	TAAR1 agonist 40
NNc1nc(Nc2ccc([N+](=O)[O-])cc2)nc(N2CCCCCC2)n1	none
COc1ccc(OC)c(NS(=O)(=O)c2cccc3cccnc23)c1	none
CCc1cccc(C)c1NC(=O)COC(=O)CNS(=O)(=O)/C=C/c1ccccc1	none
CN(Cc1ccc(C(C)(C)C)cc1)C(=O)C1CCN(C(=O)Nc2ccccc2)CC1	none
CCc1nnc(NC(=O)CCC(=O)N2CCN(C3CCCCC3)CC2)s1	CHRM1 agonist 18.9
OC[C@H]1O[C@@H](c2nc3ccc(-c4nc(-c5ccc(Br)cc5)no4)cc3[nH]2)C[C@@H]1O	CHRM1 agonist 16
Cc1cc(C)cc(NC(=O)c2ccc(CNc3c(N4CCCC4)c(=O)c3=O)cc2)c1	none
COc1ccc(CN(CC(=O)NCc2ccco2)C(=O)CNS(=O)(=O)c2ccc(C)cc2)cc1	none
OCCN(CC#CCC(O)(c1ccccc1)C1CCCC1)CCO (stereo unspecified)	none
O=C(NC(Nc1nc2ccc([N+](=O)[O-])cc2s1)(C(F)(F)F)C(F)(F)F)c1ccccc1Cl	TAAR1 antag 55

High-throughput results: PubChem, The Scripps Research Institute Molecular Screening Center
